Experimental data as given in ChEMBL document CHEMBL3392956, “Evaluation of synthetic naphthalene derivatives as novel chemical chaperones that mimic 4-phenylbutyric acid” (Bioorg Med Chem Lett, 2015).
Activity calls are given as the source filed them. The rule behind the calls is not given here.

Columns and labels:
[1] = Chemical chaperone activity assessed as suppression of alpha-lactalbumin-bovine serum albumin aggregation at 0.3 mM by turbidity assay; format: physicochemical; conditions: 300 µM
In short: (§1)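 Reduced alpha-lactalbumin (r-LA) was made by incubating LA with 5 mM dithiothreitol and 2.5 mM EDTA for 30 min at 25 °C. Aggregation was started at 37 °C by adding denatured bovine serum albumin, with DMSO vehicle or compound present. Turbidity was read as optical density at 488 nm and expressed relative to the matching controls. Values are means ± SE of four independent experiments.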

SH-SY5Y = test: Protection against ER stress-induced human SH-SY5Y cell damage assessed as cell viability at 0.1 mM after 48 hrs by crystal violet assay; format: functional, cell-based
In short: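 Human neuroblastoma SH-SY5Y cells stably expressing Pael-R–FLAG were incubated with or without compound at 0.1, 0.5 or 1.0 mM for 48 h. Viability was determined by crystal violet assay. Values are means ± SE of three independent experiments.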

[2] = Chemical chaperone activity assessed as suppression of alpha-lactalbumin-bovine serum albumin aggregation at 3 mM by turbidity assay; format: physicochemical; conditions: 3000 µM; in short: as §1

Compound	Activity [1]	Activity [2]	Activity (SH-SY5Y)
COc1ccc2cc(CC/C=C/C(=O)O)ccc2c1	Active		Active
O=C(O)CCCc1ccccc1		Active	Active
COc1ccc(CCC(=O)O)c2ccccc12	Active		Active
COc1ccc(CCCCC(=O)O)c2ccccc12	Active		Active
COc1ccc2cc(/C=C/C(=O)O)ccc2c1	Active		Active
COc1ccc2cc(CCC(=O)O)ccc2c1	Active		Active
COc1ccc2cc(CCCCC(=O)O)ccc2c1	Active		Active

The next lines start with results.

Activity [1]	Activity [2]	Compound	Activity (SH-SY5Y)
Active		COc1ccc2ccccc2c1/C=C/C(=O)O	Active
Active		COc1ccc(/C=C/C(=O)O)c2ccccc12	Active
Active		COc1ccc2ccccc2c1CCC(=O)O	Active
Active		COc1ccc2ccccc2c1CC/C=C/C(=O)O	Active
Active		COc1ccc2ccccc2c1CCCCC(=O)O	Active
